Measurements from ChEMBL document CHEMBL1134563, “Synthesis, mechanism of action, and antiviral activity of a new series of covalent mechanism-based inhibitors of S-adenosyl-L-homocysteine hydrolase” (J Med Chem, 2001).
pEC50, pKi: −log10 of the molar value. In brackets after ≈: the same amount, converted by molar mass.

What was measured:
HeLa [1] = assay: Effective concentration required to inhibit Coxsackie virus B4-induced cytopathicity by 50% in HeLa cell lines; type: functional, cell-based; conditions: Homo sapiens
HeLa [2] = assay: Effective concentration required to inhibit vesicular stomatitis virus (VSV)-induced cytopathicity by 50% in HeLa cell lines; type: functional, cell-based; conditions: Homo sapiens
HeLa [3] = assay: Minimum inhibitory concentration required to elicit microscopically visible cell morphology in HeLa cell lines; type: functional; conditions: Homo sapiens
Vero [4] = assay: Effective concentration required to inhibit parainfluenza-3 virus-induced cytopathicity by 50% in Vero cell lines; type: functional, cell-based; conditions: Chlorocebus sabaeus
Vero [5] = assay: Effective concentration required to inhibit reovirus-induced cytopathicity by 50% in Vero cell lines; type: functional, cell-based; conditions: Chlorocebus sabaeus
Vero [6] = assay: Effective concentration required to inhibit respiratory synaptial (RSV) virus-induced cytopathicity by 50% in Vero cell lines; type: functional, cell-based; conditions: Chlorocebus sabaeus
Vero [7] = assay: Minimum inhibitory concentration required to elicit microscopically visible cell morphology in Vero cell lines; type: functional; conditions: Chlorocebus sabaeus
Vero [8] = assay: Effective concentration required to inhibit Punta Toro virus-induced cytopathicity by 50% in Vero cell lines; type: functional, cell-based; conditions: Chlorocebus sabaeus
HeLa [9] = assay: Effective concentration required to inhibit respiratory synaptial (RSV) virus-induced cytopathicity by 50% in HeLa cell lines; type: functional, cell-based; conditions: Homo sapiens
E6SM [10] = assay: Effective concentration required to inhibit Herpes simplex virus-1 (HSV-1) induced cytopathicity by 50% in E6SM cell lines; type: functional, cell-based; conditions: Homo sapiens
E6SM [11] = assay: Effective concentration required to inhibit Herpes simplex virus-2 (HSV-2) induced cytopathicity by 50% in E6SM cell lines; type: functional, cell-based; conditions: Homo sapiens
E6SM [12] = assay: Effective concentration required to inhibit Vaccinia virus-induced cytopathicity by 50% in E6SM cell lines; type: functional, cell-based; conditions: Homo sapiens
E6SM [13] = assay: Minimum inhibitory concentration required to elicit microscopically visible cell morphology in E6SM cell lines; type: functional; conditions: Homo sapiens
HEL [14] = assay: Minimum inhibitory concentration required to elicit microscopically visible cell morphology in HEL cell lines; type: functional; conditions: Homo sapiens
HEL [15] = assay: Effective concentration required to inhibit cytomegalo virus-induced cytopathicity by 50% in AD-169 strain HEL cell lines; type: functional, cell-based; conditions: Homo sapiens
HEL [16] = assay: Effective concentration required to inhibit cytomegalo virus-induced cytopathicity by 50% in Davis-169 strain HEL cell lines; type: functional, cell-based; conditions: Homo sapiens
[17] = half life of enzyme inactivation at 15 uM; type: functional
Summary of the method: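 Recombinant human placental AdoHcy hydrolase was preincubated with inhibitor (5-40 µM range) in assay buffer at 37 °C. Residual activity was read at set times in the synthetic direction: [8-14C]-AdoHcy formation from 10 µM [8-14C]-Ado plus 5 mM D,L-Hcy, in 20 mM K phosphate pH 7.5, 1 mg/mL BSA, 1 mM EDTA, for 10 min at 37 °C. HCl stopped the reaction, and products were separated on Cellex P.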

E6SM [18] = assay: Effective concentration required to inhibit Herpes simplex virus-1(HSV-1) / […] kinase deficient (TK-)B2006 / VMW1837 induced cytopathicity by 50% in E6SM cell lines; type: functional, cell-based; conditions: Homo sapiens
E6SM [19] = assay: Effective concentration required to inhibit vesicular stomatitis virus(VSV) -induced cytopathicity by 50% in E6SM cell lines; type: functional, cell-based; conditions: Homo sapiens
HeLa [20] = assay: Effective concentration required to inhibit respiratory synaptial(RSV) virus-induced cytopathicity by 50% in HeLa cell lines; type: functional, cell-based; conditions: Homo sapiens
HEL [21] = assay: Effective concentration required to inhibit thymidine kinase (TK+) Varicella-Zoster virus-induced cytopathicity by 50% in OKA strain HEL cell lines; type: functional, cell-based; conditions: Homo sapiens
HEL [22] = assay: Effective concentration required to inhibit thymidine kinase (TK+) Varicella-Zoster virus-induced cytopathicity by 50% in YS strain HEL cell lines; type: functional, cell-based; conditions: Homo sapiens
HEL [23] = assay: Effective concentration required to inhibit Thymidine kinase deficient (TK-) Varicella-Zoster virus-induced cytopathicity by 50% in 07/01 strain HEL cell lines; type: functional, cell-based; conditions: Homo sapiens
HEL [24] = assay: Effective concentration required to inhibit Thymidine kinase deficient (TK-) Varicella-Zoster virus-induced cytopathicity by 50% in YS/R strain HEL cell lines; type: functional, cell-based; conditions: Homo sapiens
Adenosylhomocysteinase [25] = target: T1, Adenosylhomocysteinase (Homo sapiens, UniProt P23526); assay: Inhibition of purified recombinant human placental S-adenosyl-homocysteine hydrolase
Summary of the method: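 Enzyme preincubated at 37 °C in assay buffer with inactivator (5-40 µM). Residual activity was read over time in the synthetic direction from the formation of [8-14C]-AdoHcy, using 10 µM [8-14C]-Ado, 5 mM D,L-Hcy, 20 mM potassium phosphate pH 7.5, 1 mg/mL BSA and 1 mM EDTA, 10 min at 37 °C. Reaction stopped with HCl; Ado/AdoHcy separated on Cellex P.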
Target sequence in this assay (P23526 whole entry): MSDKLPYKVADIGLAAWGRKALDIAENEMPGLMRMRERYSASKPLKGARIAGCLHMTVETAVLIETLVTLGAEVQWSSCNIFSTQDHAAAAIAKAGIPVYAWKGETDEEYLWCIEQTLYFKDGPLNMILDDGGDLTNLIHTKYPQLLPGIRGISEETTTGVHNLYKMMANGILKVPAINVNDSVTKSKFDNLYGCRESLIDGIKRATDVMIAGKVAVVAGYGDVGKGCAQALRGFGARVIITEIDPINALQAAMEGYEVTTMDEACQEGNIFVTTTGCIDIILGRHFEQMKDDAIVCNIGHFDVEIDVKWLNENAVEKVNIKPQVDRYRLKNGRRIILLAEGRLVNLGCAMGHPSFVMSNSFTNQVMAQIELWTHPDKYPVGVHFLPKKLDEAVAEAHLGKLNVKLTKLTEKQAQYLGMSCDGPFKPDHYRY

Vero [26] = assay: Effective concentration required to inhibit Junin virus-induced cytopathicity by 50% in Vero cell lines; type: functional, cell-based; conditions: Chlorocebus sabaeus
Vero [27] = assay: Effective concentration required to inhibit PuntaToro virus-induced cytopathicity by 50% in Vero cell lines; type: functional, cell-based; conditions: Chlorocebus sabaeus
Vero [28] = assay: Effective concentration required to inhibit Sindbis virus-induced cytopathicity by 50% in Vero cell lines; type: functional, cell-based; conditions: Chlorocebus sabaeus
Vero [29] = assay: Effective concentration required to inhibit Tacaribe virus-induced cytopathicity by 50% Vero cell lines; type: functional, cell-based; conditions: Chlorocebus sabaeus
Adenosylhomocysteinase [30] = target: T1, Adenosylhomocysteinase
Target sequence in this assay (P23526 2-432 limits assumed): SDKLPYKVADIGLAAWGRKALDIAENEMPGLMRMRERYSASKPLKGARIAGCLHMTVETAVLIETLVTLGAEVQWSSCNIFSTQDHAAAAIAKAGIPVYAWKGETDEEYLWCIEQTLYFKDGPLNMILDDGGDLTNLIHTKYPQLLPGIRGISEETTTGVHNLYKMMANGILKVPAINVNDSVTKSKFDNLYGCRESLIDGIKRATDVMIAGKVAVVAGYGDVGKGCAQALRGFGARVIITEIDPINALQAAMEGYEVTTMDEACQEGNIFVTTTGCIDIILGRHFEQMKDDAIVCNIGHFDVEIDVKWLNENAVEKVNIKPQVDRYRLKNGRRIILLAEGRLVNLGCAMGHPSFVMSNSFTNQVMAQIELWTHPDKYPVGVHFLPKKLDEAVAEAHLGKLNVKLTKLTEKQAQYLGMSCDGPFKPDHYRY

Adenosylhomocysteinase [31] = target: T1, Adenosylhomocysteinase; remark: listed apart in the source
Target sequence in this assay (P23526 2-432 limits assumed): as above

Adenosylhomocysteinase [32] = target: T1, Adenosylhomocysteinase; remark: listed apart in the source
Target sequence in this assay (P23526 2-432 limits assumed): as above

HEL [33] = assay: Effective concentration required to inhibit cytomegalo virus(CMV) -induced cytopathicity by 50% in AD-169 strain HEL cell lines; type: functional, cell-based; conditions: Homo sapiens

| SMILES | pEC50 (HeLa [1]) | pEC50 (HeLa [2]) | MIC (HeLa [3]) [µM] | pEC50 (Vero [4]) | pEC50 (Vero [5]) | pEC50 (Vero [6]) | pEC50 (E6SM [10]) | pEC50 (E6SM [11]) | pEC50 (E6SM [12]) | MIC (E6SM [13]) [µM] | MIC (HEL [14]) [µM] | pEC50 (HEL [16]) | pEC50 (E6SM [18]) | pEC50 (E6SM [19]) | pEC50 (HeLa [20]) | pEC50 (HEL [21]) | pEC50 (HEL [22]) | pEC50 (HEL [23]) | pEC50 (HEL [24]) | pEC50 (Vero [27]) | further results |
| --- | --- | --- | --- | --- | --- | --- | --- | --- | --- | --- | --- | --- | --- | --- | --- | --- | --- | --- | --- | --- | --- |
| Nc1ncnc2c1ncn2C[C@H](O)CO [(S)-DHPA] | 3.64 | 3.64 | > 2000 | 3.64 | 4.35 | < 2.70 |  |  |  |  |  |  |  |  |  |  |  |  |  |  | MIC (Vero [7]): > 2000 µM; pEC50 (Vero [8]): < 2.70; pEC50 (HeLa [9]): 2.70 |
| Nc1nc2c(ncn2COC(CO)CO)c(=O)[nH]1 [GANCICLOVIR] |  | < 4.00 |  |  |  |  | 8.92 | 8.92 | < 4.00 | > 1600 | > 150 | 4.93 |  |  |  |  |  |  |  |  | pEC50 (HEL [15]): 5.11 |
| CC#CSC[C@H]1OC(n2cnc3c(N)ncnc32)[C@H](O)[C@@H]1O (stereo partly drawn) | < 3.92 | < 2.91 | > 1240 | < 3.92 | < 3.92 | < 2.91 | 3.60 | 3.21 | 4.31 | 1240 (≈ 398 µg/mL) | > 200 | < 3.70 | < 3.60 | < 3.60 | < 3.60 | < 3.70 | < 3.70 | 3.70 | 3.70 | < 3.92 | T1/2 [17]: 7 min; pEC50 (HEL [15]): < 3.70; pKi (Adenosylhomocysteinase [25]): 4.80; pEC50 (Vero [26]): < 3.70; pEC50 (Vero [28]): < 4.40; pEC50 (Vero [29]): < 3.70; K inact (Adenosylhomocysteinase [30]): 0.062 min⁻¹; NAD+ content (Adenosylhomocysteinase [31]): 0.68; NADH content (Adenosylhomocysteinase [32]): 0.32 |
| C=C=CSC[C@H]1OC(n2cnc3c(N)ncnc32)[C@H](O)[C@@H]1O (stereo partly drawn) | < 3.22 | < 3.60 | 1240 (≈ 398 µg/mL) | < 3.21 | < 3.42 | < 3.60 | 3.60 | < 3.60 | 5.72 | 1240 (≈ 398 µg/mL) | > 200 | < 3.70 | 3.82 | < 3.60 | < 3.60 | < 3.70 | < 3.70 | 4.06 | < 3.70 | < 3.21 | T1/2 [17]: 7 min; pEC50 (HEL [15]): < 3.70; pKi (Adenosylhomocysteinase [25]): 4.80; pEC50 (Vero [26]): < 3.70; pEC50 (Vero [28]): < 3.70; pEC50 (Vero [29]): < 3.70; K inact (Adenosylhomocysteinase [30]): 0.12 min⁻¹; NAD+ content (Adenosylhomocysteinase [31]): 0.7; NADH content (Adenosylhomocysteinase [32]): 0.3 |
| C#CCSC[C@H]1OC(n2cnc3c(N)ncnc32)[C@H](O)[C@@H]1O (stereo partly drawn) | < 3.92 | < 3.60 | 1240 (≈ 398 µg/mL) | < 3.92 | < 3.92 | < 3.60 | < 3.60 | < 3.60 | < 3.60 | 1240 (≈ 398 µg/mL) | > 200 | < 3.70 | < 3.60 | < 3.60 | < 3.60 | < 3.70 | < 3.70 | 3.81 | 3.90 | < 3.92 | T1/2 [17]: 19 min; pEC50 (HEL [33]): < 3.70; pKi (Adenosylhomocysteinase [25]): 4.35; pEC50 (Vero [26]): < 3.70; pEC50 (Vero [28]): < 4.40; pEC50 (Vero [29]): < 3.70; K inact (Adenosylhomocysteinase [30]): 0.0074 min⁻¹; NAD+ content (Adenosylhomocysteinase [31]): 0; NADH content (Adenosylhomocysteinase [32]): 1 |
| NC(=O)c1ncn([C@@H]2O[C@H](CO)[C@@H](O)[C@H]2O)n1 [RIBAVIRIN] | < 3.49 | 3.00 | > 1600 | 3.71 | 4.40 | < 2.80 | 3.49 | 3.49 | 4.19 | > 1600 |  |  | 8.30 | 4.40 | 5.82 |  |  |  |  | 4.40 |  |
| Nc1nc2c(ncn2COCCO)c(=O)[nH]1 [ACYCLOVIR] |  |  |  |  |  |  |  |  |  |  | > 150 |  |  |  |  | 5.34 | 5.39 | 4.39 | 4.20 |  |  |
